In article PMC4363136 (Biochemical pharmacology, 2014):

Experiments:
MAPs-rich tubulin = assay: Light scattering assay of MAPs-rich tubulin polymerization; type: biochemical, goat; settings: 50 µM compound, 1 mg/ml MAPs-rich tubulin, 37°C, 400 nm
PC-3 cells [1] = assay: MTT cell proliferation assay, PC-3; type: cell-based, human
Procedure, shortened: (§1)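 Cell lines were grown in medium with 10% FBS and 1% penicillin/streptomycin: PC-3 in RPMI; HeLa, MIA PaCa-2 and T24 in DMEM. Cells were seeded at 5×10^3 per well, attached overnight, then given test compound (0–500 µM, from PBS solution, diluted in medium) for 48 h. MTT was added for 4 h and formazan dissolved in DMSO. A570 was read. IC50 is the concentration giving 50% inhibition of proliferation.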

HeLa cells = assay: MTT cell proliferation assay, HeLa; type: cell-based; settings: 48 h
Procedure, shortened: as §1

MIA PaCa-2 cells = assay: MTT cell proliferation assay, MIA PaCa-2; type: cell-based
Procedure, shortened: as §1

T24 bladder cancer cells = assay: MTT cell proliferation assay, T24; type: cell-based
Procedure, shortened: as §1

[2] = Pharmacokinetics after intravenous administration; type: in vivo, CD-1 mice
Procedure, shortened: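 Male CD-1 mice, fasted 3 h, received a single IV dose of test compound at 5 mg/kg in water. Blood was sampled sparsely from the retro-orbital plexus at 5 min–24 h into K2EDTA. Plasma was protein-precipitated with acetonitrile and 7-hydroxynoscapine internal standard, then quantified by positive-mode MRM LC-MS/MS (calibration 1 ng/mL–1 µg/mL). Non-compartmental analysis: linear-trapezoid AUC, CL and Vss from IV data, C0 back-extrapolated.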

[3] = Pharmacokinetics after oral administration; type: in vivo, CD-1 mice; settings: for Fold increase in F compared to Nos: oral 50 mg/kg
Procedure, shortened: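 Male CD-1 mice (3 per group), fasted 3 h, were dosed once by oral gavage at 50 mg/kg in water. Plasma was collected by sparse retro-orbital sampling at 5 min–24 h. Samples were acetonitrile-precipitated with internal standard and assayed by LC-MS/MS (1 ng/mL–1 µg/mL). Non-compartmental analysis: linear-trapezoid AUClast, Cmax taken as observed. F is dose-normalized oral AUClast over IV (5 mg/kg) AUClast.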

PC-3 cells [4] = assay: Immunofluorescence confocal microscopy of spindle morphology; type: cell-based, human; settings: 12h and 24h
Procedure, shortened: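 PC-3 cells were grown on glass coverslips and exposed to test compound for 12 h or 24 h. Cells were fixed in −20 °C methanol for 10 min, then blocked in 2% BSA/PBS at 37 °C for 1 h. They were stained with anti-α- and anti-γ-tubulin (1:1000, 45 min, 37 °C) and Alexa Fluor 488/555 secondaries (1:1000, 45 min, 37 °C). DNA was stained with DAPI. Slides were mounted in antifade and imaged by confocal microscopy.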

pure tubulin [5] = assay: Light scattering assay of pure tubulin polymerization; type: biochemical, goat; settings: 10 µM tubulin, 1M monosodium glutamate
MAPs rich tubulin = assay: GTPase activity assay; type: biochemical, goat; settings: different concentrations of compound, 10 min
pure tubulin [6] = assay: GTPase activity assay; type: biochemical, goat; settings: 50 µM compound, compared to control
[7] = oral gavage 50 mg/kg, CD-1 mice, plasma
[8] = male, CD-1, mouse, plasma, iv, 5 mg/kg
[9] = male, CD-1, mouse, plasma, po, 50 mg/kg

Question: With `COc1ccc2c(c1OCCCCS(=O)(=O)O)C(=O)O[C@@H]2[C@H]1c2c(c(Br)c3c(c2OC)OCO3)CCN1C` [Compound 8b, 4-(((S)-1-((R)-9-bromo-4-methoxy-6-methyl-5,6,7,8-tetrahydro-[1,3]dioxolo[4,5-g]isoquin-olin-5-yl)-5-methoxy-3-oxo-1,3-dihydroisobenzofuran-4-yl)oxy)butane-1-sulfonic acid] as the compound, how does the “Percent decrease in light scattering of MAP-tubulin” value (shortened to “Percent decrease”) (MAPs-rich tubulin) read?
Answer: 68 ± 18%

Question: What about the IC50 (PC-3 cells [1]; PC-3 cells, 48 h, MTT) of the same compound?
Answer: 29 µM

Question: What about the IC50 (HeLa cells; MTT) of the same compound?
Answer: 53 µM

Question: What about the IC50 (MIA PaCa-2 cells; MIA Paca-2, 48 h, MTT) of the same compound?
Answer: 40 µM

Question: What about the IC50 (T24 bladder cancer cells; T24, 48 h, MTT) of the same compound?
Answer: 32 µM

Question: What about the CL ([2]; IV 5 mg/kg, CD-1 mice) of the same compound?
Answer: 512 mL/min/kg

Question: What about the VSS ([2]; IV 5 mg/kg, CD-1 mice) of the same compound?
Answer: 23.81 L/kg

Question: And the half-life ([2]; IV 5 mg/kg, CD-1 mice)?
Answer: 22.8 min

Question: And the AUClast ([2]; IV 5 mg/kg, CD-1 mice, plasma)?
Answer: 145.41 ng·h/mL

Question: What about the C0 ([2]; back extrapolated concentration, IV 5 mg/kg, CD-1 mice, plasma) of the same compound?
Answer: 259.39 ng/mL

Question: What about the “Bioavailability F” value ([3]; dose normalized AUClast, oral 50 mg/kg vs IV 5 mg/kg, CD-1 mice) of the same compound?
Answer: 11

Question: What about the “Fold increase in F compared to Nos” value ([3]; CD-1 mice, 50 mg/kg) of the same compound?
Answer: 0.9 fold

Question: And the Tmax ([3]; oral gavage 50 mg/kg, CD-1 mice)?
Answer: 4.8 min

Question: What about the AUClast [3, 7] of the same compound?
Answer: 164 ng·h/mL

Question: And the Cmax [3, 7]?
Answer: 14 ± 7 ng/mL

Question: What about the “spindle / mitotic phenotype” value (PC-3 cells [4]) of the same compound?
Answer: induced a multipolar phenotype

Question: What does the source list for `COc1ccc2c(c1OC)C(=O)O[C@@H]2[C@H]1c2c(cc3c(c2OC)OCO3)CCN1C` [Compound 1, Noscapine, reference compound]?
Answer: Percent decrease in light scattering of MAP-tubulin (MAPs-rich tubulin): 11 ± 4%; % Decrease in light scattering of pure tubulin (pure tubulin [5]; 10 µM compound): 5±1.5%; % Decrease in light scattering of pure tubulin (pure tubulin [5]; 25 µM compound): 9±2.6%; % Decrease in light scattering of pure tubulin (pure tubulin [5]; 50 µM compound): 13±2.9%; change in GTPase activity of MAPs-rich tubulin (MAPs rich tubulin): remained almost unchanged; IC50 (PC-3 cells [1]; Homo sapiens, PC-3, 48 h): 100 µM; IC50 (HeLa cells; Homo sapiens): 436 µM; IC50 (MIA PaCa-2 cells; Homo sapiens, MIA PaCa-2, 48 h): 105 µM; IC50 (T24 bladder cancer cells; 48 h): 83 µM; AUC(0-t) [2, 8]: 479 ng·h/mL; C0 [2, 8]: 1210 ng/mL; Vd [2, 8]: 4.55 L/kg; clearance [2, 8]: 174 mL/min/kg; half-life [2, 8]: 23.4 min; AUC(0-t) [3, 9]: 603 ng·h/mL; Tmax [3, 9]: 4.8 min; bioavailability [3, 9]: 13%; Cmax ([3]; oral gavage 50 mg/kg, CD-1 mice, plasma, listed as Nos, 50 mg/kg): 1156 ± 19 ng/mL

Question: With `COc1ccc2c(c1OCCCS(=O)(=O)O)C(=O)O[C@@H]2[C@H]1c2c(c(Br)c3c(c2OC)OCO3)CCN1C` [Compound 8c, 3-(((S)-1-((R)-9-bromo-4-methoxy-6-methyl-5,6,7,8-tetrahydro-[1,3]dioxolo[4,5-g]isoquinolin-5-yl)-5-methoxy-3-oxo-1,3-dihydroisobenzofuran-4-yl)oxy)propane-1-sulfonic acid] as the compound, how does the “Percent decrease” value (MAPs-rich tubulin) read?
Answer: 61 ± 21%

Question: What about the IC50 (PC-3 cells [1]; Homo sapiens, PC-3, 48 h) of the same compound?
Answer: 55 µM

Question: What about the IC50 (HeLa cells; Homo sapiens) of the same compound?
Answer: 53 µM

Question: And the IC50 (MIA PaCa-2 cells; Homo sapiens, MIA PaCa-2, 48 h)?
Answer: 18 µM

Question: What about the IC50 (T24 bladder cancer cells; 48 h) of the same compound?
Answer: 4 µM

Question: What about the AUC(0-t) [2, 8] of the same compound?
Answer: 133 ng·h/mL

Question: What about the C0 [2, 8] of the same compound?
Answer: 307 ng/mL

Question: What about the Vd [2, 8] of the same compound?
Answer: 18.4 L/kg

Question: What about the clearance [2, 8] of the same compound?
Answer: 584 mL/min/kg

Question: And the half-life [2, 8]?
Answer: 42 min

Question: And the AUC(0-t) [3, 9]?
Answer: 240 ng·h/mL

Question: What about the Tmax [3, 9] of the same compound?
Answer: 4.8 min

Question: And the bioavailability [3, 9]?
Answer: 21%

Question: What about the “Fold increase in F compared to Nos” value ([3]; CD-1 mice, 50 mg/kg) of the same compound?
Answer: 1.7 fold

Question: And the “spindle / mitotic phenotype” value (PC-3 cells [4])?
Answer: induced a multipolar phenotype

Question: With `COc1ccc2c(c1OCCCS(=O)(=O)O)C(=O)O[C@@H]2[C@H]1c2c(cc3c(c2OC)OCO3)CCN1C` [Compound 6c, 3-(((S)-5-methoxy-1-((R)-4-methoxy-6-methyl-5,6,7,8-tetrahydro-[1,3]dioxolo[4,5-g]isoquinolin-5-yl)-3-oxo-1,3-dihydroisobenzofuran-4-yl)oxy)propane-1-sulfonic acid] as the compound, how does the “Percent decrease” value (MAPs-rich tubulin) read?
Answer: 32 ± 14%

Question: And the IC50 (PC-3 cells [1]; Homo sapiens, PC-3, 48 h)?
Answer: 275 µM

Question: Which “change in GTPase activity of MAPs-rich tubulin” value (MAPs rich tubulin) does the source give for `COc1cc([C@@H]2c3cc4c(cc3[C@H](O)[C@H]3COC(=O)[C@H]23)OCO4)cc(OC)c1OC` [podophyllotoxin] here?
Answer: decreased

Question: For `COc1ccc2c(c1OC)C(=O)O[C@@H]2[C@H]1c2c(c(NCCCS(=O)(=O)O)c3c(c2OC)OCO3)CCN1C` [Compound 4c, 3-(((R)-5-((S)-4,5-dimethoxy-3-oxo-1,3-dihydroisobenzofuran-1-yl)-4-methoxy-6-methyl-5,6,7,8-tetrahydro-[1,3]dioxolo[4,5-g]isoquinolin-9-yl)amino)propane-1-sulfonic acid], which “Percent decrease” value (MAPs-rich tubulin) is on record?
Answer: 27 ± 10%

Question: Which “Percent decrease” value (MAPs-rich tubulin) does the source give for `COc1ccc2c(c1OCCC[N+](C)(C)C)C(=O)O[C@@H]2[C@H]1c2c(cc3c(c2OC)OCO3)CCN1C.[Br-]` [Compound 6a, 3-(((S)-5-methoxy-1-((R)-4-methoxy-6-methyl-5,6,7,8-tetrahydro-[1,3]dioxolo[4,5-g]isoquinolin-5-yl)-3-oxo-1,3-dihydroisobenzofuran-4-yl)oxy)-N,N,N-trimethylpropan-1-aminium bromide] here?
Answer: 19 ± 6%

Question: For `COc1ccc2c(c1OC)C(=O)O[C@@H]2[C@H]1c2c(c(NCCCCS(=O)(=O)O)c3c(c2OC)OCO3)CCN1C` [Compound 4b, 4-(((R)-5-((S)-4,5-dimethoxy-3-oxo-1,3-dihydroisobenzofuran-1-yl)-4-methoxy-6-methyl-5,6,7,8-tetrahydro-[1,3]dioxolo[4,5-g]isoquinolin-9-yl)amino)butane-1-sulfonic acid], which “Percent decrease” value (MAPs-rich tubulin) is on record?
Answer: 30 ± 9%

Question: What about the IC50 (PC-3 cells [1]; Homo sapiens, PC-3, 48 h) of the same compound?
Answer: 490 µM

Question: Which results are given for `COc1ccc2c(c1OC)C(=O)O[C@@H]2[C@H]1c2c(c(Br)c3c(c2OC)OCO3)CCN1C` [Compound 2, (S)-3-((R)-9-bromo-4-methoxy-6-methyl-5,6,7,8-tetrahydro-[1,3]dioxolo[4,5-g]isoquinolin-5-yl)-6,7-dimethoxyisobenzofuran-1(3H)-one, reference compound]?
Answer: IC50 (HeLa cells; Homo sapiens): 436 µM; IC50 (T24 bladder cancer cells; 48 h): 191 µM

Question: Which “Percent decrease” value (MAPs-rich tubulin) does the source give for `COc1ccc2c(c1OCCC[N+](C)(C)C)C(=O)O[C@@H]2[C@H]1c2c(c(Br)c3c(c2OC)OCO3)CCN1C.[Br-]` [Compound 8a, 3-(((S)-1-((R)-9-bromo-4-methoxy-6-methyl-5,6,7,8-tetrahydro-[1,3]dioxolo[4,5-g]isoquin-olin-5-yl)-5-methoxy-3-oxo-1,3-dihydroisobenzofuran-4-yl)oxy)-N,N,N-trimethylpropan-1-aminium bromide] here?
Answer: 30 ± 12%

Question: What does the source list for `COc1ccc2c(c1OCCCCS(=O)(=O)O)C(=O)O[C@@H]2[C@H]1c2c(cc3c(c2OC)OCO3)CCN1C` [Compound 6b, 4-(((S)-5-methoxy-1-((R)-4-methoxy-6-methyl-5,6,7,8-tetrahydro-[1,3]dioxolo[4,5-g]isoquinolin-5-yl)-3-oxo-1,3-dihydroisobenzofuran-4-yl)oxy)butane-1-sulfonic acid]?
Answer: Percent decrease in light scattering of MAP-tubulin (MAPs-rich tubulin): 74 ± 13%; % Decrease in light scattering of pure tubulin (pure tubulin [5]; 10 µM compound): 14±6%; % Decrease in light scattering of pure tubulin (pure tubulin [5]; 25 µM compound): 25±7.6%; % Decrease in light scattering of pure tubulin (pure tubulin [5]; 50 µM compound): 35±7.2%; change in GTPase activity of MAPs-rich tubulin (MAPs rich tubulin): increased significantly; change in GTPase activity of pure tubulin (pure tubulin [6]): did not change significantly; IC50 (PC-3 cells [1]; Homo sapiens, PC-3, 48 h): 19 µM; IC50 (HeLa cells; Homo sapiens): 66 µM; IC50 (MIA PaCa-2 cells; Homo sapiens, MIA PaCa-2, 48 h): 30 µM; IC50 (T24 bladder cancer cells; 48 h): 3.3 µM; AUC(0-t) [2, 8]: 198 ng·h/mL; C0 [2, 8]: 502 ng/mL; Vd [2, 8]: 9.53 L/kg; clearance [2, 8]: 369 mL/min/kg; half-life [2, 8]: 37.8 min; AUC(0-t) [3, 9]: 611 ng·h/mL; Tmax [3, 9]: 4.8 min; bioavailability [3, 9]: 27%; Cmax ([3]; oral gavage 50 mg/kg, CD-1 mice, plasma, 50 mg/kg): 2970 ± 60 ng/mL; spindle / mitotic phenotype (PC-3 cells [4]): induced a multipolar phenotype

Question: Which “Percent decrease” value (MAPs-rich tubulin) does the source give for `COc1ccc2c(c1OC)C(=O)O[C@@H]2[C@H]1c2c(c(NCCC[N+](C)(C)C)c3c(c2OC)OCO3)CCN1C.[Br-]` [Compound 4a, 3-(((R)-5-((S)-4,5-dimethoxy-3-oxo-1,3-dihydroisobenzofuran-1-yl)-4-methoxy-6-methyl-5,6,7,8-tetrahydro-[1,3]dioxolo[4,5-g]isoquinolin-9-yl)amino)-N,N,N-trimethylpropan-1-aminium bromide] here?
Answer: 29 ± 5%
